# Rows were chosen to be rich in hits. Some 2% of all compounds tested hit in one or more screens of this group.
# ATG4B inhibitor = ATG4B protease inhibitors, primary screen, biochemical, fluorescence, uHTS. Cysteine protease ATG4B (Homo sapiens), Q9Y4P1. ATG4B cleavage of LC3-PLA2, NBD-HPC fluorescence, 1 h. inhibition, % at 8.33 µM. 340,000 tested, 0.51% active. AID 504462, 2011; in the data active means inhibition above about 40%
# SENP1 inh = human SENP1 catalytic domain inhibitors, primary screen, biochemical, FRET, uHTS; inhibition, % at 10 µM; Sentrin-specific protease 1 (Homo sapiens), Q9P0U3; 360,000 tested, 0.21% active; AID 624204, 2012; recombinant SENP1 catalytic domain, CyPet-SUMO1-YPet FRET cleavage;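 active means inhibition at least 30% at 10 µM, raw YFP signal under a set limit, fluorescence ratio 0.5 to 1.5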;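 further: 0% = enzyme with DMSO and 100% = no enzyme wells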
# Target sequence (Q9P0U3 419-644 limits assumed): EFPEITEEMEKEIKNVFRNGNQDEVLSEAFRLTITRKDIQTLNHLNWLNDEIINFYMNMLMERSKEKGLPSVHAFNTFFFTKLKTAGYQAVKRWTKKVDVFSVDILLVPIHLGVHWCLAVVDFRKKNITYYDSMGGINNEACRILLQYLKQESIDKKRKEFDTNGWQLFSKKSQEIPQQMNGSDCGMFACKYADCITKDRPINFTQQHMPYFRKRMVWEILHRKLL
#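 Assay system – human recombinant His6-tagged SENP1 catalytic domain enzyme · Input – SENP1 enzyme, 20 pM final · Buffer or medium – Tris pH 8 buffer plus EDTA, NaCl, BME, BSA, NP40, catalase · Schedule – 50 min reaction at room temperature · Technique – FRET read of cyan and yellow fluorescence · Control set – no-enzyme wells low, DMSO-plus-enzyme wells high control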
# HNF4A DNA FP = change in binding of human HNF4A to DNA, primary screen, biochemical, fluorescence polarization, FITC-DNA; Hepatocyte nuclear factor 4-alpha (Homo sapiens), P41235; 1 h; activity change, % at 10 µM; 360,000 tested, 0.3% active; AID 1224865, 2016; in the data active means activity change above about 30%, passing the limit was not always enough
# TPT1 inh = Candida albicans TPT1 enzyme inhibitors, primary screen, biochemical, fluorescence polarization; tRNA 2'-phosphotransferase TPT1 (Candida albicans SC5314); recombinant caTPT1, FP RNA substrate dephosphorylation; inhibition, % at 5 µM; 300,000 tested, 0.81% active;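 active means inhibition above the mean of all tested compounds plus 3 SD, set per screening campaign, cut at about 24% in these data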;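 further: plate controls were DMSO alone for no effect and ferristatin control at 100 nM for full effect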
# CSN deneddyl inh = inhibitors of CSN-mediated cullin deneddylation, primary screen, biochemical, fluorescence polarization, uHTS; 360,000 tested, 0.38% active; AID 651999, 2013; inhibition, % at 12.5 µM; Purified CSN, SCF-Nedd8-OG deneddylation;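 active means pattern-corrected inhibition above about 35%, with an unprinted fluorescence ratio check between 0.5 and 1.5, limit read from the data, passing the limit was not always enough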;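 further: 0% = enzyme with substrate and 100% = substrate without enzyme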
#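 Material: purified human Csn5 enzyme expressed in HEK293T cells / Medium: Tris buffer pH 7.5, NaCl, DTT, Tween-20, trehalose, ovalbumin / Compound dosing: 12.5 µM single point / Schedule: 90 min incubation of compound, enzyme and substrate at room temperature / Signal: fluorescence polarization of the substrate / Control set: no-enzyme wells high, enzyme-with-substrate wells low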
# Rpn11 inh = Rpn11 (PSMD14) deubiquitinase inhibitors, primary screen, biochemical, fluorescence polarization, uHTS; inhibition, % at 20 µM; 26S proteasome non-ATPase regulatory subunit 14 (Homo sapiens), O00487; human 26S proteasome, Ub4-pepOG fluorescence polarization; 20S core pre-blocked with epoxomicin; 360,000 tested, 0.59% active; AID 588493, 2011;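 active means inhibition at 20 µM, scaled to each plate's controls, above about 33%, limit read from the data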
# TPT1 inh confirm = Candida albicans TPT1 inhibitors, confirmation, biochemical, fluorescence polarization, triplicate | shares compounds with TPT1 inh | recombinant caTPT1, RNase T1 coupled | inhibition, % at 5 µM | 2,400 tested, 74% active | AID 2149, 2009;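 active means inhibition above the primary screen limit, the mean inhibition of all tested compounds plus 3 SD, cut at about 25% in these data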
# RNase T1 inh = RNase T1 inhibitors, counter-screen for TPT1 inhibitor project, biochemical, fluorescence polarization. shares compounds with TPT1 inh. RNase T1 cleavage, 1536-well. inhibition, % at 5 µM. 2,400 tested, 83% active. AID 2153, 2009;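 active means inhibition above the solvent-only control well mean plus 3 SD, limit set per screening run, cut at about 23% in these data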;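 further: plate controls were DMSO wells with enzyme for no effect and wells without RNase T1 for full effect; inhibitors block cleavage so intact labeled substrate keeps polarization high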
# Target sequence (P00651 whole entry, looked up): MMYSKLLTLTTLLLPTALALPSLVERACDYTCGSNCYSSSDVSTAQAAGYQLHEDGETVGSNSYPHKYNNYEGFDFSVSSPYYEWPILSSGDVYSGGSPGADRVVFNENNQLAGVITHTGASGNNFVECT
# * hit, by the source's call; nt = not tested or not shown.
SMILES,ATG4B inhibitor,SENP1 inh,HNF4A DNA FP,TPT1 inh,CSN deneddyl inh,Rpn11 inh,TPT1 inh confirm,RNase T1 inh
CCn1cc(/C=C/c2cc[n+](C)cc2)c2ccccc21,-5,-26,81,39*,-73,nt,43*,50*
Cn1nc([N+](=O)[O-])c(C(C#N)c2ccccn2)c(Cl)c1=O (stereo not given),-4,-6,-1,-18,4,-15,nt,nt
CC(=O)c1cccc(NS(=O)(=O)c2ccc(-c3cnc(C4CC4)o3)cc2)c1,-12,1,1,28*,-2,-4,7,9
COc1cc(/C=C(\C#N)C(=O)c2c[nH]c3ccccc23)cc(OC)c1O,6,15,84*,128*,166,nt,156*,143*
O=C(O)c1ccc(N=Cc2c(O)ccc3ccccc23)cc1,1,-57,12,-1,-1,4,nt,nt
COc1cccc(/C=N/Nc2ccc([N+](=O)[O-])cc2)c1O,-16,-23,12,37*,3,24,57*,68*
O=[N+]([O-])c1ccc(Nc2ccccc2)c2nonc12,2,21,23,25*,15,33,35*,50*
CN1/C(=C\C=C(/C#N)C(=O)Nc2ccc(Cl)cc2)C(C)(C)c2ccccc21,7,-26,66,112*,24,38,36*,52*
COC(=O)CSCc1nc2ccccc2[nH]c1=O,-4,-44,24,64*,7,34,61*,72*
O=C(NC1CCCCC1)c1cccc2c1C(=O)c1ccc(N3CCC(Cc4ccccc4)CC3)cc1S2(=O)=O,-6,-29,-94,nt,44,-70,nt,nt
C=CCOC(=O)C1=C(C)OC(N)=C(C#N)C1c1ccoc1 (stereo not given),-4,-73,14,62*,7,20,59*,74*
S=c1[nH]ncn1/N=C/c1ccccc1,-3,1,44*,-4,1,32,nt,nt
CCNc1ccc(Br)cc(C(=O)/C=C/c2ccc(Cl)cc2)c1=O,22,-11,-1,64*,32,31,46*,71*
COc1ccc(CN(C(=O)c2snc(C(N)=O)c2N)C(C(=O)NC2CCCC2)c2ccco2)cc1 (stereo not given),10,-13,-1,-1,2,1,nt,nt
CCc1ccc(/C=N/N2CCN(c3ccccn3)CC2)cc1,7,0,61*,3,1,-20,nt,nt
O=C(CCCN1C(=O)C(c2ccccc2)Oc2cccnc21)Nc1cccc(F)c1 (stereo not given),14,0,-1,-1,4,5,nt,nt
C=CCn1c(C)c(/C=C/c2cc[n+](C)cc2)c2ccccc21,0,-27,181,119*,140,nt,127*,122*
NC(=O)c1ccccc1OCC(=O)Nc1ccc2c(c1)OCCO2,4,1,2,nt,-2,-7,nt,nt
O=C(N/N=C\c1ccc([N+](=O)[O-])o1)c1cncc(Br)c1,-3,1,-4,0,4,-6,nt,nt
Cc1cc(NC(=O)/C(C#N)=C/c2ccc(-c3ccc(SC(F)F)cc3)o2)n(-c2ccccc2)n1,-1,-25,151,57*,64*,nt,57*,66*
CC(C)[C@H](NC(=O)OCc1ccccc1)C(=O)OCC(=O)N1CCCCC1,0,-2,2,nt,0,3,nt,nt

# Source: PubChem
